Measurements from ChEMBL document CHEMBL1152451 (J Med Chem, 2009).

Columns and labels:
Format in all cases: ADME, organism-based
[1] = Drug level in spontaneously hypersensitive rat at 300 mg/kg, po qd for 8 days measured after 4 hrs post dose; set-up: dose 300 mg/kg, route oral; settings: spontaneously hypersensitive rat (SHR), in vivo, read-out: Drug uptake
[2] = Drug level in spontaneously hypersensitive rat at 300 mg/kg, po qd for 8 days measured after 24 hrs post dose; set-up: dose 300 mg/kg, route oral; settings: spontaneously hypersensitive rat (SHR), in vivo, read-out: Drug uptake
Rattus norvegicus [3] = experiment: Increase in endogenous 14,15-EET/DHET ratio in spontaneously hypersensitive rat kidney at 300 mg/kg, po for 8 days by LC/MS/MS analysis; set-up: dose 300 mg/kg, route oral; settings: in vivo, 192 h
Summary of the method: (§1)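 SHRs given daily oral doses, with kidneys analysed for endogenous epoxide/diol ratios and for 20-HETE. A parallel PK group of SHRs was sampled on the eighth day of dosing at 4 and 24 h postdose.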

Rattus norvegicus [4] = experiment: Increase in endogenous 20-HETE level in spontaneously hypersensitive rat kidney at 300 mg/kg, po for 8 days by LC/MS/MS analysis; set-up: dose 300 mg/kg, route oral; settings: in vivo, 192 h; summary of the method: as §1
[5] = Half life in spontaneously hypersensitive rat at 1 mg/kg, iv and 2 mg/kg, po; settings: spontaneously hypersensitive rat (SHR), in vivo
[6] = Bioavailability in spontaneously hypersensitive rat at 1 mg/kg, iv and 2 mg/kg, po; settings: spontaneously hypersensitive rat (SHR), in vivo
[7] = Clearance in spontaneously hypersensitive rat at 1 mg/kg, iv and 2 mg/kg, po; settings: spontaneously hypersensitive rat (SHR), in vivo
[8] = Volume of distribution at steady state in spontaneously hypersensitive rat at 1 mg/kg, iv and 2 mg/kg, po; settings: spontaneously hypersensitive rat (SHR), in vivo, read-out: Vdss

SMILES	concentration at 4 h [1] [µM]	concentration at 24 h [2] [µM]	fold change (FC) (Rattus norvegicus [3])	fold change (FC) (Rattus norvegicus [4])	half-life [5] [h]	bioavailability [6] [%]	clearance [7] [mL/min/kg]	Vd [8] [L/kg]
O=C(N[C@@H]1C[C@H]1c1ccccc1)N1CCC(c2nc(-c3ccccn3)no2)CC1	35	20	2	2.5				
O=C(NC1CC1c1ccccc1)N1CCC(c2nc(-c3ccccn3)no2)CC1 (stereo in doubt; 2d)					1.4	77	29	2.7
